M1 antagonist = antagonists of rat M1 muscarinic receptor. 64,000 compounds, 3.4% hits. B-score at 10 µM. CHO-M1 cells, Fluo-4 calcium, ACh EC80 antagonist mode; active compounds read low;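 active = calcium fluorescence response, raw or row-and-column corrected B-score, differing from the plate sample mean either way at a set confidence level, mostly lower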
M1 agonist = agonists of M1 muscarinic receptor; CHO-M1 cells, Fluo-4 calcium fluorescence, agonist mode; active compounds read high; B-score at 10 µM; 64,000 compounds, 3% hits; AID 626;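 active = fluorescence rise, raw or as B-score row- and column-corrected plate score, outside the 99.7% band of its plate's samples, either direction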
HEK293 NFkB inh = inhibitors of the PMA/ionomycin-induced NF-kB reporter in HEK293 cells; inhibition, % at 3 µM; HEK-293 NF-kB luciferase reporter, luminescence; 62,000 compounds, 0.21% hits; AID 465;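 active = inhibition above the mean of all tested compounds plus 3 SD, cut at about 40% in these data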
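Reagent: PMA plus ionomycin mix as NF-kB-activating stimulus. Assay system: NF-kB luciferase reporter HEK-293 cells. Technique: luminescence from luciferase substrate reagent. Incubation: 1 h compound pre-incubation, 16 h PMA/ionomycin at 37 °C. Benchmarks: DMSO only as uninhibited control, 10 µM reference inhibitor as full inhibition. Repeats: tested once.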
D1 allo mod = allosterically modulates the human D1 dopamine receptor; P21728; HEK293 D1, CRE-luciferase, dopamine EC30 potentiation; actives deviate in either direction; B-score at 10 µM; 58,000 compounds, 5.9% hits; AID 641;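 active = luminescence count or its row- and column-corrected plate score outside the 99.7% band of the plate's sample wells, on either side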
Target sequence (P21728 whole entry, looked up): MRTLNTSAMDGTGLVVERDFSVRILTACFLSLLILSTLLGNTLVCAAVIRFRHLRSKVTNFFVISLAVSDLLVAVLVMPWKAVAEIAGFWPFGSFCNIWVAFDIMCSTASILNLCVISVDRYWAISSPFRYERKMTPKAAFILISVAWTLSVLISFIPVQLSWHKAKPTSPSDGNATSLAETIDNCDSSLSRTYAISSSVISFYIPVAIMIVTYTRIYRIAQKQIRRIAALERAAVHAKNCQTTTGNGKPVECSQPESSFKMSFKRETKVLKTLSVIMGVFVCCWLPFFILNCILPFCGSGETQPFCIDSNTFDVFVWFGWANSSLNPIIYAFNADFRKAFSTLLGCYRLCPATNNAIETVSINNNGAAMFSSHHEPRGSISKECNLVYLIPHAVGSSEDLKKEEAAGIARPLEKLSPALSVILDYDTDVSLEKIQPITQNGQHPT
Jurkat tox 60K = cytotoxicity toward Jurkat cells | AID 463 | Jurkat E6.1 viability, ATP luminescence, 48 h | inhibition, % at 4 µM | 56,000 compounds, 1.2% hits;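 active = inhibition above the mean inhibition of all tested compounds plus 3 SD, cut at about 28% in these data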
mHtt clearance = mutant huntingtin protein clearance. AID 853. HeLa Exon1htt(103Q)mCFP, aggregate imaging; zero = plate's median compound well. inhibition, % at 1.5 µM. 47,000 compounds, 0.42% hits;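 active = inhibition of aggregate fluorescence above about 70%, also judged a hit by eye on the cell image, limit read from the data, passing the limit was not always enough; inconclusive = no rule stated for this call; inactive = not judged a hit on image review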;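 note: cells exposed to compound for three days before fixation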
M1 ag confirm = rat M1 muscarinic agonism, confirmation; AID 1488; CHO-M1 cells, Fluo-4 calcium fluorescence, agonist mode; actives lie on both sides; shares compounds with M1 agonist; fluorescence change (max-min) at 10 µM; 1,700 compounds, 19% hits;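 active = fluorescence change differs from the solvent-only DMSO control mean at a set confidence level in both duplicate runs; inconclusive = differs from solvent-only control mean in just one of two runs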;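 note: an EC20 dose of acetylcholine follows compound addition during the same imaging run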
M4 ag counter = activates rat M4 receptor in counter-screen for M1 agonists; AID 1741; shares compounds with M1 agonist; fluorescence change (max-min) at 10 µM; 1,700 compounds, 9% hits; CHO M4/Gqi5 cells, Fluo-4 calcium fluorescence, agonist mode; actives lie on both sides;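 active = fluorescence change differing from the plate's solvent-only control wells at 99.7% confidence in both duplicates, whether higher or lower; inconclusive = differs from solvent controls in only one of two duplicates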
Large screens that a line does not name were inactive (follow-up assays come after a bar, where shown). A selection: hits, their analogues and other compounds. The true share with any hit is near 9.5%.

CCCCOc1ccc(S(=O)(=O)Nc2cccnc2)cc1	M1 agonist 4.89 | M1 ag confirm inactive | M4 ag counter inconclusive
O=C(OCCCN1C(=O)c2ccccc2C1=O)c1ccco1	none
COc1ccccc1N1CCN(C(=O)CCNS(=O)(=O)c2ccc(Br)s2)CC1	M1 agonist 2.6 (no result: mHtt clearance) | M1 ag confirm inconclusive | M4 ag counter inactive
O=C(CS(=O)CC(=O)N(CC(=O)NC1CCCC1)C1CCCC1)Nc1ccc(F)cc1 (centres undefined)	none
CCOC(=O)Cc1csc(NC(=O)CSc2ncnc3c2cnn3-c2ccccc2Cl)n1	M1 agonist 11 (no result: mHtt clearance) | M1 ag confirm inactive | M4 ag counter inactive
FC(F)(F)c1nnc2sc(-c3ccncc3)nn12	none (no result: mHtt clearance)
CCOC(=O)N1CCN(C(=O)C2CCN(C(=O)c3cc4sccc4n3CC)CC2)CC1	M1 agonist 3.8 (no result: mHtt clearance) | M1 ag confirm inactive | M4 ag counter inactive
CN(C)S(=O)(=O)c1cccc(C(=O)OCC(=O)Nc2sccc2C(N)=O)c1	M1 antagonist -3.3, M1 agonist 8.8 | M1 ag confirm inconclusive | M4 ag counter -69
COc1ccc(C2C(C(=O)c3cccs3)=C(O)C(=O)N2c2nncs2)cc1 (centres undefined)	M1 agonist 93 (no result: Jurkat tox 60K) | M1 ag confirm 439 | M4 ag counter 339
COCCNC(=O)C1CC(=O)N(CCc2ccccc2)C1 (centres undefined)	none
COc1ccc(NC(=O)c2cc3cc(OC)ccc3oc2=N)cc1	none (no result: mHtt clearance)
O=C(Nc1ccccc1N1CCN(C(=O)c2ccc(Cl)cc2)CC1)c1cc2ccccc2o1	M1 antagonist 2.8, M1 agonist 4.6 | M1 ag confirm inactive | M4 ag counter inconclusive
CSc1cccc(NS(=O)(=O)c2cccs2)c1	M1 agonist 2.8 | M1 ag confirm -28 | M4 ag counter inactive
Oc1c(/C=N/c2ncn[nH]2)ccc2ccccc12	M1 agonist 4.9 (no result: mHtt clearance) | M1 ag confirm inactive | M4 ag counter inconclusive
Cc1cc(C)nc(/N=c2/ssnc2Cl)c1	M1 agonist 6.33 | M1 ag confirm inactive | M4 ag counter inconclusive
CCOC(=O)C1CCCN(C(=O)c2ccc(CS(=O)(=O)c3ccc(C)cc3)o2)C1 (centres undefined)	M1 agonist 34 (no result: mHtt clearance) | M1 ag confirm 261 | M4 ag counter inactive
COCCn1c(N)c(C(=O)OCc2ccccc2)c2nc3ccccc3nc21	none
Cc1c(NC(=O)c2ccc3ncccc3c2)c(=O)n(-c2ccccc2)n1C	none (no result: M1 antagonist, M1 agonist, HEK293 NFkB inh, D1 allo mod, Jurkat tox 60K)
CC(=O)Nc1cccc(-c2nnc(SCc3ccccc3C#N)n2C)c1	none (no result: mHtt clearance)
COc1ccc(C2N3CC4(C)CN2CC(C)(C3)C4)cc1OC (centres undefined)	M1 agonist -3.1 (no result: D1 allo mod, Jurkat tox 60K, mHtt clearance) | M1 ag confirm inactive | M4 ag counter -65
Cc1ccc(C)c(N2CCN(C(=O)c3ccc(CS(=O)(=O)c4ccccc4C)o3)CC2)c1	M1 agonist 2.8, Jurkat tox 60K 40 | M1 ag confirm inactive | M4 ag counter inactive
C=CCOc1ccc(C2C(C(=O)c3cccs3)=C(O)C(=O)N2c2nnc(C)s2)cc1 (centres undefined)	none (no result: M1 antagonist, M1 agonist, HEK293 NFkB inh, D1 allo mod, Jurkat tox 60K)
CN1CC=C2C(C#N)=C(N)C(C#N)(C#N)C(c3cccc(Cl)c3Cl)C2C1 (centres undefined)	M1 agonist 64.1, D1 allo mod -4.68 (no result: mHtt clearance) | M1 ag confirm 243 | M4 ag counter 236
O=C(CSc1nc2ccccc2o1)NCCOc1ccccc1	none
CCC(C(=O)OC)n1cnc2c(nnn2-c2ccc(OC)cc2)c1=O (centres undefined)	M1 agonist 4.3 | M1 ag confirm inactive | M4 ag counter inactive
Nc1cc(C(=O)c2ccccc2)ccc1N1CCOCC1	none (no result: M1 antagonist, M1 agonist, HEK293 NFkB inh, D1 allo mod, Jurkat tox 60K)
CCSc1oc(-c2ccccc2)nc1S(=O)(=O)c1ccccc1	none
NC(=O)C1CCN(C(=O)c2ccco2)CC1	none (no result: M1 antagonist, M1 agonist, HEK293 NFkB inh, D1 allo mod, Jurkat tox 60K)
Oc1ccc(-c2nc3ccccn3c2NCc2ccc3c(c2)OCO3)cc1	M1 agonist 4 (no result: mHtt clearance) | M1 ag confirm inactive | M4 ag counter inactive
CN1C(=O)c2cccc(NCCCN3C(=O)c4ccccc4C3=O)c2C1=O	M1 agonist 4.77 | M1 ag confirm inactive | M4 ag counter inactive
O=c1[nH]ncn2cccc12	none (no result: D1 allo mod)
Cc1cccc(N2CCN(C(=O)c3ccc(CS(=O)(=O)c4ccccc4C)o3)CC2C)c1 (centres undefined)	M1 antagonist -2.2, M1 agonist 9.2, HEK293 NFkB inh 42, Jurkat tox 60K 94 (no result: mHtt clearance) | M1 ag confirm inconclusive | M4 ag counter inactive
O=c1oc2ccccc2c(N2CCCCC2)c1CN1CCCC1	none (no result: M1 antagonist, M1 agonist, HEK293 NFkB inh, D1 allo mod, Jurkat tox 60K)
Cc1c(C(=O)NCCC2=CCCCC2)oc2ccc(S(=O)(=O)N3CCC4(CC3)OCCO4)cc12	M1 agonist 9 (no result: D1 allo mod, Jurkat tox 60K, mHtt clearance) | M1 ag confirm inactive | M4 ag counter inconclusive
CCN(CC)S(=O)(=O)c1ccc(C(=O)Oc2ccc3c(c2)OCO3)cc1	none (no result: mHtt clearance)
COc1ccc(C2=CC(c3ccc(C)cc3)n3nnnc3N2)cc1 (centres undefined)	M1 agonist 9.6 (no result: HEK293 NFkB inh, D1 allo mod, Jurkat tox 60K, mHtt clearance) | M1 ag confirm inactive | M4 ag counter inactive
COc1ccc(C(O)P(=O)(OC2CCCCC2)c2ccc(N(C)C)cc2)cc1OC (centres undefined)	none
COc1ccc(OC)c(C2C3CN(C(C)C)CC=C3C(C#N)=C(N)C2(C#N)C#N)c1 (centres undefined)	M1 agonist 40.4 | M1 ag confirm 217 | M4 ag counter 212
N#CC1=C(SCc2ccccc2)NC(=O)CC1c1ccco1 (centres undefined)	M1 agonist 4.3 (no result: mHtt clearance) | M1 ag confirm inactive | M4 ag counter inconclusive
O=C(CSc1nnc(CN2CCOCC2)n1-c1ccccc1)N1CCc2ccccc21	none (no result: mHtt clearance)
Cc1ccc2[nH]c(=O)c(CN(CCO)C(=O)N(C)C)cc2c1	none (no result: M1 antagonist, M1 agonist, HEK293 NFkB inh, D1 allo mod, Jurkat tox 60K)
COC(=O)CC1Sc2ccccc2NC1=O (centres undefined)	none (no result: mHtt clearance)
N#CC1=C(N)NC(SCc2ccccc2)=C(C#N)C12CCCCC2	none
O=C(c1ccc(CS(=O)(=O)c2c(Cl)cccc2Cl)o1)N1CCN(c2ccccn2)CC1	M1 antagonist -3, M1 agonist 3.4 (no result: mHtt clearance) | M1 ag confirm inactive | M4 ag counter inactive
COc1cc(N2CCOCC2)ncn1	none (no result: mHtt clearance)
Cc1cccc(NC(=O)Cn2cnc3ccc(S(=O)(=O)N4CCC(C)CC4)cc3c2=O)n1	none (no result: M1 antagonist, M1 agonist, mHtt clearance)
CCOC(=O)Cc1csc(SCC(=O)c2c(N)n(CC(C)C)c(=O)n(C)c2=O)n1	M1 antagonist -2.9, M1 agonist 8.9, D1 allo mod -3.9 | M1 ag confirm inactive | M4 ag counter inactive
O=C(/C=C/c1cccs1)NC(=S)NNC(=O)Cc1cccs1	none (no result: M1 antagonist, M1 agonist, HEK293 NFkB inh, D1 allo mod, Jurkat tox 60K)
